In ChEMBL document CHEMBL3861990, “Elaboration of a proprietary thymidylate kinase inhibitor motif towards anti-tuberculosis agents” (Bioorg Med Chem, 2016) one finds Ki data, which are given here for 12 compounds.

In general, Ki refers to the dissociation constant of the complex between target and ligand, obtained from inhibition or displacement.

One assay can be described thus: Inhibition of recombinant Mycobacterium tuberculosis TMPK using dTMP as substrate measured after 1 min in presence of ATP/pyruvate kinase/lactate dehydrogenase/nucleoside diphosphate kinase by coupled spectrophotometric assay. The gist of the method: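 Medium: 50 mM Tris-HCl pH 7.4, 50 mM KCl, 2 mM MgCl2, 0.2 mM NADH, 1 mM phosphoenolpyruvate, and 2 units each of LDH, pyruvate kinase and NDP kinase. ATP fixed at 0.5 mM and dTMP at 0.05 mM. Analogues varied from 0.01 to 1 mM. Result reported as Ki.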
For the compound `Cc1cn(CC2CCCN(Cc3cccc(Oc4ccccc4)c3)C2)c(=O)[nH]c1=O` (racemic), the Ki was found to be 186 µM.

For `Cc1cn(C2CCCN(Cc3ccc(Oc4ccccc4)cc3)C2)c(=O)[nH]c1=O` (racemic), the Ki is 22.3 µM.

With `Cc1cn(C2CCCN(C(=O)c3ccc(Oc4ccccc4)cc3)C2)c(=O)[nH]c1=O` (racemic), the Ki is 14.4 µM.

For the compound `Cc1cn([C@@H]2CCCN(Cc3ccc(Oc4ccccc4)cc3)C2)c(=O)[nH]c1=O`, the Ki turned out to be 138 µM.

`Cc1cn(CC2CCN(Cc3ccc(Oc4ccccc4)cc3)C2)c(=O)[nH]c1=O` (racemic): the inhibitory constant (Ki) came to 267 µM.

For `Cc1cn(C2CCCN(C(=O)c3cccc(Oc4ccccc4)c3)C2)c(=O)[nH]c1=O` (racemic), the Ki was found to be 2.1 µM.

For `Cc1cn([C@@H]2CCN(Cc3cccc(Oc4ccccc4)c3)C2)c(=O)[nH]c1=O`, the inhibitory constant (Ki) came to 8.2 µM.

Take `Cc1cn([C@H]2CCN(Cc3cccc(Oc4ccccc4)c3)C2)c(=O)[nH]c1=O`: the Ki amounted to 7.8 µM.

On to `Cc1cn([C@H]2CCCN(Cc3ccc(Oc4ccccc4)cc3)C2)c(=O)[nH]c1=O`, for which the inhibitory constant (Ki) amounted to 21.5 µM.

In the case of `Nc1nc(=O)n([C@H]2C[C@H](O)[C@@H](CO)O2)cc1Br`, the Ki came out at 5 µM.

On to `Cc1cn(CC2CCN(Cc3cccc(Oc4ccccc4)c3)C2)c(=O)[nH]c1=O` (racemic), for which the Ki stood at 111 µM.

The nature of another assay: Inhibition of recombinant Mycobacterium tuberculosis TMPK expressed in Escherichia coli using dTMP as substrate in presence of ATP/pyruvate kinase/lactate dehydrogenase/nucleoside diphosphate kinase by coupled spectrophotometric assay. The essentials:
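Coupled assay read at 334 nm. Medium: 50 mM Tris-HCl pH 7.4, 50 mM KCl, 2 mM MgCl2, 0.2 mM NADH, 1 mM phosphoenolpyruvate, and 2 units each of LDH, pyruvate kinase and NDP kinase. ATP fixed at 0.5 mM and dTMP at 0.05 mM. Analogues varied from 0.01 to 1 mM. Result reported as Ki.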
Turning to `Cc1cn(C/C=C\CN2c3cccc4cccc(c34)S2(=O)=O)c(=O)[nH]c1=O`, the inhibition constant Ki turned out to be 270 nM.
